This is an account of results in ChEMBL document CHEMBL1149336, “Fumarranol, a rearranged fumagillin analogue that inhibits angiogenesis in vivo” (J Med Chem, 2006).

Calls of active or inactive are those of the source. The rule behind the calls is not given here.

As usually defined, the IC50 is the concentration that inhibits the measured activity by half. Low readings indicate inhibition by little substance, high ones a need for much substance.

Assay [1] relates to AEC. As to the kind of experiment: Antiproliferative activity against BAEC. The conditions noted are these: Bos taurus.
The subject of assay [2] is AEC. Briefly: Antiproliferative activity against BAEC at 100 uM. Format: functional, cell-based. To be noted: Bos taurus.
The target in assay [3] is Methionine aminopeptidase 2 (Homo sapiens) (UniProt P50579). As to the kind of experiment: Inhibition of human MetAP2 at 100 uM.
Sequence of Methionine aminopeptidase 2 (Homo sapiens) (P50579 2-478 limits assumed): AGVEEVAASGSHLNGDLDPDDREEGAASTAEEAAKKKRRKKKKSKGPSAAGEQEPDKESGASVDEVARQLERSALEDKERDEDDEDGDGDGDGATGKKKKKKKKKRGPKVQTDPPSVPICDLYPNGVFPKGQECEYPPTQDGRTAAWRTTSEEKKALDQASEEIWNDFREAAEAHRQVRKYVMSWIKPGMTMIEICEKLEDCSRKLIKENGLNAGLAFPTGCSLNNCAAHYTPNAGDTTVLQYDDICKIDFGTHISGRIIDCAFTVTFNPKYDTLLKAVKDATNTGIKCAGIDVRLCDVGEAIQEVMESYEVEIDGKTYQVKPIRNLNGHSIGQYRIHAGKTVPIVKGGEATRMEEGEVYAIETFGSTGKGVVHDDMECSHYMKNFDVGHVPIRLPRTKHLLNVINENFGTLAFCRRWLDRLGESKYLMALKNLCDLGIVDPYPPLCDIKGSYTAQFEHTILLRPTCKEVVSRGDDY
For assay [4], the system named is Mus musculus. Briefly: Inhibition of VEGF and FGF-stimulated angiogenesis in mouse at 90 mg/kg by Matrigel plug assay. Format: functional, organism-based. More on the design: dose 90 mg/kg. The method, boiled down: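 Matrigel with VEGF and basic FGF injected subcutaneously into mice and left 10 days while new vessels grew in. Compound given at 90 mg/kg/day. Vessel ingrowth was judged by the red colour of the plug and by MAS-trichrome staining of plug slices.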

The subject of assay [5] is Mus musculus. Briefly: Ulceration in mouse at 90 mg/kg. Details: dose 90 mg/kg. It counts as functional, organism-based. The method, boiled down: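 Mice in the VEGF/bFGF matrigel-plug study were dosed at 90 mg/kg/day and their skin was inspected for ulceration.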
Assay [6] concerns Mus musculus. Briefly: Inhibition of VEGF and FGF-stimulated angiogenesis in mouse at 30 mg/kg by Matrigel plug assay. It counts as functional, organism-based. More on the design: dose 30 mg/kg. Summed up:
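Mice received subcutaneous matrigel containing VEGF and basic FGF, with the agent dosed at 30 mg/kg/day. After 10 days, vessel ingrowth into the plug was judged by the plug's red colour and by MAS-trichrome staining of matrigel slices to visualize blood vessels.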

The subject of assay [7] is Mus musculus. Briefly: Ulceration in mouse at 30 mg/kg. Format: functional, organism-based. More on the design: dose 30 mg/kg.

Turning to `CO[C@]12C(=O)CC[C@@]1(CO)[C@H]2/C(C)=C/CC=C(C)C`, in the assay on AEC [1], 1780 nM corresponded to half-maximal inhibition (IC50).
The same measure, in the same setting: to `CO[C@]12C(=O)CC[C@@]1(CO)C2C(C)CCC=C(C)C` (stereo not given in full) belongs 4000 nM.
`CO[C@]12C(=O)CC[C@@]1(CN1C(=O)c3ccccc3C1=O)C2[C@@]1(C)O[C@@H]1CC=C(C)C` (stereo not given in full): the outcome (with AEC [2]; in assay [3]) was inactive.
With `CO[C@@H]1C(=O)CC[C@](O)(C=O)[C@H]1[C@@]1(C)O[C@@H]1CC=C(C)C` [FUMAGALONE], the half-maximal inhibitory concentration (IC50) with AEC [1] came out at 52 nM.
Take `CO[C@]12C(=O)CC[C@@]1(CO)C2[C@@]1(C)O[C@@H]1CC=C(C)C` (stereo not given in full) [FUMARRANOL]: the outcome in the assay with Mus musculus [4] was Active. The outcome in the assay with Mus musculus [5] was inactive. Also, inhibition in the assay on AEC [1] was half-maximal at 34 nM (IC50).
Consider `CO[C@@]12C([C@@]3(C)O[C@@H]3CC=C(C)C)[C@]1(CO)CC[C@H]2O` (stereo not given in full), for which the result (in the assay with AEC [2]; in assay [3]) was inactive.
In the assay on AEC [1], `CO[C@]12C(=O)CC[C@@]1(C=O)C2[C@@]1(C)O[C@@H]1CC=C(C)C` (stereo not given in full) displayed a 50% inhibitory concentration (IC50) of 370 nM.
As to `CO[C@@H]1[C@H](OC(=O)NC(=O)CCl)CC[C@]2(CO2)[C@H]1[C@@]1(C)O[C@@H]1CC=C(C)C` [O-CHLOROACETYLCARBAMOYLFUMAGILLOL], the result in the assay on Mus musculus [6] and in the assay with Mus musculus [7] was Active. Moreover, half-maximal inhibition with AEC [1] (IC50) was put at 0.037 nM.
As for `CCOC(=O)CCCC/C=C/C[C@H]1O[C@]1(C)C1[C@]2(CO)CCC(=O)[C@]12OC` (stereo not given in full), the outcome (in the assay with AEC [2]; in assay [3]) was inactive.
`COC[C@@]12CCC(=O)[C@]1(OC)C2[C@@]1(C)O[C@@H]1CC=C(C)C` (stereo not given in full): the outcome (with AEC [2]; in assay [3]) was inactive.
Consider `CO[C@]12C(=O)/C(=C/c3ccco3)C[C@@]1(CO)C2[C@@]1(C)O[C@@H]1CC=C(C)C` (stereo not given in full), for which the result (with AEC [2]; in assay [3]) was inactive.
